The list is not random: actives were taken first. Their share in the collection is about 2.3%.
TRPC4 inh – inhibitors of mouse TRPC4 channel, primary screen, Fluo4 calcium, HEK293 TRPC4beta/mu-opioid cells | Short transient receptor potential channel 4 (Mus musculus), Q9QUQ5 | DAMGO-evoked Fluo4 calcium flux; active compounds read low | B-score at 10 µM | 300,000 compounds, 0.39% hits | AID 2247, 2010;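 active = B-score over 3 SD under the library average, no early fluorescence shift, positive overall ratio signal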
Target sequence (Q9QUQ5 whole entry, looked up): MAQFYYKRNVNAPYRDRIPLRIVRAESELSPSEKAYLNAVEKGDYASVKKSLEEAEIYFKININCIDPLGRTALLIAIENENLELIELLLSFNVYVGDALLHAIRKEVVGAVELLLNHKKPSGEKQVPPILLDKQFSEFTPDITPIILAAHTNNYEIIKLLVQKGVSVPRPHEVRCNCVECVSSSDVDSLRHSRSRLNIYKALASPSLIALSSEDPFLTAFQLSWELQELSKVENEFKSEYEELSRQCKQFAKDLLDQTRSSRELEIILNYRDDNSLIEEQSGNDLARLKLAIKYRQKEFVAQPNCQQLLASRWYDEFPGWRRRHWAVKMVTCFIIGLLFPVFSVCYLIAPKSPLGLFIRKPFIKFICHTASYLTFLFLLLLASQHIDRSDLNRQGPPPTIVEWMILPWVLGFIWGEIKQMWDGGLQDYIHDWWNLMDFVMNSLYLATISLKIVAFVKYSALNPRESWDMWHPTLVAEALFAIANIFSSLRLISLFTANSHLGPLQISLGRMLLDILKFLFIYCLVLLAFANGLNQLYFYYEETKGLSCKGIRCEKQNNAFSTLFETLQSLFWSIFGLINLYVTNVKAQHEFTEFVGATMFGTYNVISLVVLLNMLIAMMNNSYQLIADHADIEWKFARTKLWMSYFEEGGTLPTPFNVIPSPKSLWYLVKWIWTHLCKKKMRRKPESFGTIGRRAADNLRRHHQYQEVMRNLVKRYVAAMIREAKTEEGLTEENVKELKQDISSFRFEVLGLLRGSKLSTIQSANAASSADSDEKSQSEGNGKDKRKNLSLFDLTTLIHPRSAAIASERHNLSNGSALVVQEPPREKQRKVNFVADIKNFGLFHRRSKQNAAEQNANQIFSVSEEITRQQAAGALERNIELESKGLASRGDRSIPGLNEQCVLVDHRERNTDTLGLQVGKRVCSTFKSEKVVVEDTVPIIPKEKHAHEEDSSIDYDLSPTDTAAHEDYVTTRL
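Material: HEK293 cells with stable TRPC4beta plus mu-opioid receptor expression; probe or stimulus: DAMGO in two steps, submaximal then maximal; technique: Fluo4 calcium fluorescence by kinetic imaging, 5 s 1 Hz baseline; measure: integrated fluorescence ratio relative to baseline, converted to per-well B score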
TRPC4 agonist – activators of mouse TRPC4 channel, primary screen, Fluo4 calcium, HEK293 TRPC4beta/mu-opioid cells; Short transient receptor potential channel 4 (Mus musculus), Q9QUQ5; Fluo4 calcium fluorescence; active compounds read high; B-score at 10 µM; 310,000 compounds, 0.49% hits; AID 2237, 2010;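 active = B-score above 5 SD of library B-scores, and initial fluorescence ratio not above library mean plus 5 SD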;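 also: positive B-score marks a calcium rise read as TRPC4 activation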
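System: HEK293 cells stably co-expressing mouse TRPC4beta and mu-opioid receptor; Schedule: Fluo4 dye loading 45 min at room temperature, 110 s recording; Detection: Fluo4 fluorescence, kinetic; Evaluation: B-scored integrated calcium fluorescence ratio; Controls: buffer (low) and maximal DAMGO (high).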
TRPC4 potent – positive allosteric modulators of TRPC4, primary screen, cell-based, mouse TRPC4beta, HEK293 mu-opioid, Fluo-4 calcium | Short transient receptor potential channel 4 (Mus musculus), Q9QUQ5 | DAMGO EC20, Fluo-4 Ca2+ flux; active compounds read high | B-score at 10 µM | 310,000 compounds, 0.42% hits | AID 2227, 2009;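 active = B-score of calcium response area above 5 SD of library B-scores, with initial fluorescence ratio within 5 SD of library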;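 also: B-score of integrated fluorescence ratio over time as area under calcium response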
TRPC6 inh – mouse TRPC6 channel inhibitors, primary screen, cell-based, HEK293, membrane potential dye | Short transient receptor potential channel 6 (Mus musculus), Q61143 | ACh-evoked depolarization; active compounds read low | B-score at 10 µM | AID 2553, 2010 | 310,000 compounds, 1.1% hits;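 active = B-score under library mean minus 3 SD, initial fluorescence not abnormally high, positive integrated signal ratio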;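 also: B-score derived from integrated fluorescence ratio over the kinetic read; more negative B-score means stronger inhibition of depolarization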
TRPC6 act – mouse TRPC6 channel activators, primary screen, cell-based, HEK293, membrane potential dye | B-score at 10 µM | HEK293-TRPC6 membrane potential dye fluorescence; active compounds read high | 310,000 compounds, 0.13% hits | Short transient receptor potential channel 6 (Mus musculus), Q61143;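 active = B-score of the integrated fluorescence ratio above library mean plus 3 SD, and starting fluorescence ratio within library mean plus 5 SD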;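 also: higher score means more depolarization so channel activation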
HEK293 TRPC6 ctr – parental HEK293 membrane potential modulation, confirmation, counter-screen for TRPC6 modulator project, cell-based; shares compounds with TRPC6 inh; 2,400 compounds, 51% hits; membrane potential dye fluorescence; AID 488924, 2010; membrane potential signal change, % at 10 µM;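 active = membrane potential signal moves up or down beyond 5 SD from buffer-only wells, on both duplicate plates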
HEK293 MPD ctr 2 – second check of TRPC6 modulator effects in parental HEK293 cells | shares compounds with TRPC6 inh | membrane potential dye fluorescence; after compound, maximal acetylcholine stimulation | inhibition, % at 10 µM | 2,400 compounds, 14% hits;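 active = membrane potential signal drops by more than 5 SD from the mean control signal, in both duplicate plates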;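 also: plate controls were acetylcholine ECmax control wells for no effect and buffer only wells for full effect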
TRPC4 ctr mod – TRPC4 modulation by TRPC6 hit compounds, confirmation, selectivity assay for TRPC6 modulator project, cell-based, HEK293 TRPC4/mu-opioid, membrane potential dye, mouse; 2,400 compounds, 69% hits; shares compounds with TRPC6 inh; percent change from control (negative = decrease, positive = increase), % at 10 µM; membrane potential fluorescence;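 active = membrane potential signal moved up or down beyond 5 SD of buffer control wells, in both duplicate plates, actives on both sides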;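 also: plate controls were assay buffer wells for no effect and DAMGO maximal-effect wells for full effect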
TRPC4 ctr inh 2 – mouse TRPC4 off-target activity of TRPC6 modulators, second screen; 2,400 compounds, 55% hits; inhibition, % at 10 µM; HEK293 TRPC4/mu-opioid, membrane potential dye fluorescence; stimulated with maximal-effect DAMGO; shares compounds with TRPC6 inh;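 active = drop in membrane potential signal beyond 5 SD of the control wells in both duplicate plates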;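 also: TRPC4 counter screen for TRPC6 hits run under conditions tuned for TRPC6 not TRPC4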
TRPC6 inh conf – mouse TRPC6 channel inhibitors, confirmation, HEK293 cells, membrane potential dye, duplicate; shares compounds with TRPC6 inh; AID 488960, 2010; 3,300 compounds, 43% hits; ACh-evoked depolarization; inhibition, % at 10 µM;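 active = fluorescence ratio falls more than 5 SD below the full-stimulation control mean, in both duplicate runs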;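 also: integrated fluorescence ratio of peak minus minimum over baseline after agonist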
TRPC6 act conf – mouse TRPC6 channel activators, confirmation, HEK293 cells, membrane potential dye, duplicate; shares compounds with TRPC6 inh; HEK293-TRPC6 membrane potential dye fluorescence, FDSS; activation, % at 10 µM; 2,800 compounds, 11% hits; AID 488961, 2010;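 active = ratio signal rise beyond 5 SD above unstimulated control wells' mean, seen in both duplicate runs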;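 also: plate controls were buffer EC0 wells for no effect and acetylcholine ECmax response for full effect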
Numbers without * were called inactive; i = inactive; · = not tested or not shown.

SMILES	TRPC4 inh	TRPC4 agonist	TRPC4 potent	TRPC6 inh	TRPC6 act	HEK293 TRPC6 ctr	HEK293 MPD ctr 2	TRPC4 ctr mod	TRPC4 ctr inh 2	TRPC6 inh conf	TRPC6 act conf
CN(C)CCNc1cc(-c2ccncc2)nc2ccccc12	i	i	15*	-11.3*	i	-327.5%*	90.0%*	-81.0%*	77.5%*	75.0%*	i
O=[N+]([O-])c1ccccc1NC1CCN(Cc2ccccc2)CC1	i	i	i	i	i	·	·	·	·	·	·
COc1ccc(NC(C)=O)cc1CP(=O)(c1ccccc1)c1ccccc1	i	i	i	i	i	·	·	·	·	·	·
Cc1cc(NCCN(C)C)n2nc(-c3cccs3)cc2n1	i	i	i	-6.8*	i	-272.0%*	i	-52.0%*	48.5%*	i	i
O=C(C1CCCN(c2ncnc3c2nc2n3CCCCC2)C1)N1CCN(c2ccccc2F)CC1 (stereo unspecified)	i	i	i	i	i	·	·	·	·	·	·
COc1ccc(OC)c(S(=O)(=O)NC(N)=NCCc2ccccc2)c1	i	i	i	i	i	·	·	·	·	·	·
Cc1no[n+]([O-])c1COc1ccc(/C=N/n2nnnc2N)cc1	i	i	i	i	i	·	·	·	·	·	·
O=c1cc(O)c2c(=O)n(-c3ccccc3)c3c(c2o1)CCCCCC3	i	i	i	i	i	·	·	·	·	·	·
CN1CCN(C(=O)c2ccc(COc3cc(Cl)ccc3Cl)o2)CC1	i	i	i	-5.66*	i	127.0%*	i	22.0%*	i	i	·
c1ccc(-c2nc3ccccc3[nH]2)nc1	i	i	i	i	i	·	·	·	·	·	·
COc1cc(/C=C2/S/C(=N/S(=O)(=O)c3ccccc3)NC2=O)c([N+](=O)[O-])cc1OC	i	i	i	i	i	·	·	·	·	·	·
CC(C)OCCCNS(=O)(=O)c1ccc2c(c1)oc(=O)n2C	i	i	i	i	i	·	·	·	·	·	·
O=C(c1ccc(OC2CCN(Cc3ccc(C(F)(F)F)cc3)CC2)cc1)N1CCCCC1	i	i	i	-6.28*	i	126.0%*	i	i	43.5%*	66.5%*	·
O=[N+]([O-])c1cccc(/C=N/NC2=NCCCCC2)c1	i	i	i	-5.08*	i	-80.5%*	i	-15.0%*	39.0%*	i	i
COc1ccc(C(=O)Nc2cccc(N(C)S(C)(=O)=O)c2)cc1OC	i	i	i	i	i	·	·	·	·	·	·
Oc1ccc(CCNc2c3ccccc3nc3ccccc23)cc1O	i	i	i	-4.99*	i	-91.5%*	i	-13.5%*	i	i	i
O=c1c2ccccc2n(CC(O)CN2CCCCC2)c2ccccc12 (stereo unspecified)	i	i	i	-5.16*	i	-104.5%*	i	-16.0%*	49.0%*	i	i
O=C(Cc1ccsc1)NNC(=O)c1cccc(Cl)c1	i	i	i	i	i	·	·	·	·	·	·
CCOC(=O)[C@H]1[C@H]2COc3cc(OC)ccc3[C@@H]2N2C(=O)N(c3cccc(Cl)c3)C(=O)[C@@]12C	i	i	i	i	i	·	·	·	·	·	·
CCN(CC)CCn1c(=O)n(-c2ccc(Cl)cc2)c(=O)c2c3c(sc21)CN(C)CC3	i	i	i	i	i	·	·	·	·	·	·
Fc1ccc(CN2CCCCCCC2)cc1F	i	i	i	i	i	·	·	·	·	·	·
O=C(Nc1ccon1)c1cccc(S(=O)(=O)N2CCCC2)c1	i	i	i	i	i	·	·	·	·	·	·
CCOC(=O)C1(Cc2cccc(OC)c2)CCN(Cc2cccn2-c2nccs2)CC1	i	i	i	-6.51*	i	207.0%*	i	33.5%*	86.0%*	i	·
C/C(=N\NC(=S)NCCc1ccccc1)c1ccc(C)cc1	i	i	i	-5.3*	i	187.0%*	i	-15.0%*	i	i	i
CN(C)CCCN(C(=O)c1ccc(S(=O)(=O)N2CCCCCC2)cc1)c1nc2c(F)cc(F)cc2s1	i	157*	i	-5.19*	i	i	i	20.0%*	103.0%*	i	i
CC1(C)CC(=O)C(C=NCCc2ccc(O)cc2)=C(O)C1	i	i	i	i	i	·	·	·	·	·	·
